In ChEMBL document CHEMBL1130007, “Carbocyclic oxetanocins lacking the C-3' methylene” (1997):
In brackets after ≈: the same amount, converted by molar mass.

How the values were obtained:
Type in all cases: functional
E6SM [1] = experiment: Minimum inhibitory conc. for 50% inhibition of vesicular stomatitis virus induced cytopathicity in E6SM cells; conditions: Homo sapiens
HEL [2] = experiment: Minimum inhibitory conc. for 50% inhibition of growth in HEL cells; conditions: Homo sapiens
Procedure, shortened: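 HEL cell cytotoxicity was measured as inhibition of normal cell growth. The value is the concentration inhibiting growth by 50%.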

E6SM [3] = experiment: Minimum inhibitory conc. for 50% inhibition of alteration of morphology in E6SM cells; conditions: Homo sapiens
Procedure, shortened: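 Toxicity in E6SM, HeLa or Vero cultures was judged by microscopically visible alteration of normal cell morphology. The value is the concentration producing this alteration (50%).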

E6SM [4] = experiment: Minimum inhibitory conc. for 50% inhibition of HSV-1 (KOS) virus induced cytopathicity in E6SM cells; conditions: Homo sapiens
E6SM [5] = experiment: Minimum inhibitory conc. for 50% inhibition of TK HSV-1 (B2006) virus induced cytopathicity in E6SM cells; conditions: Homo sapiens
Procedure, shortened: (§1)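 Confluent E6SM or Vero monolayers were infected with 100 CCID50 of virus and allowed 1 h of adsorption. Residual virus was then removed. Cultures were incubated with compound in serial dilutions (400, 200, 100, ... µg/mL). Cytopathicity was scored when it was complete in the untreated infected controls.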

E6SM [6] = experiment: Minimum inhibitory conc. for 50% inhibition of HSV-2 (G) virus induced cytopathicity in E6SM cells; conditions: Homo sapiens; procedure, shortened: as §1
E6SM [7] = experiment: Minimum inhibitory conc. for 50% inhibition of vaccinia virus induced cytopathicity in E6SM cells; conditions: Homo sapiens
HEL [8] = experiment: Minimum inhibitory conc. for 50% inhibition of CMV (AD-169) virus plaque formation in HEL cells; conditions: Homo sapiens
Procedure, shortened: (§2)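 HEL cell cultures were inoculated with 100 CCID50 of virus and allowed 1 h of adsorption. Residual virus was then removed. Cultures were incubated with compound at graded concentrations (400, 200, 100, ... µg/mL). Read-out was virus plaque formation, scored when the infected controls were fully affected. The value is the concentration reducing plaque formation by 50%.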

HEL [9] = experiment: Minimum inhibitory conc. for 50% inhibition of CMV (Davis) virus plaque formation in HEL cells; conditions: Homo sapiens; procedure, shortened: as §2
HeLa [10] = experiment: Minimum inhibitory conc. for 50% inhibition of vesicular stomatitis virus induced cytopathicity in HeLa cells; conditions: Homo sapiens
HeLa [11] = experiment: Minimum inhibitory conc. for 50% inhibition of coxsackie B4 virus induced cytopathicity in HeLa cells; conditions: Homo sapiens
Vero [12] = experiment: Minimum inhibitory conc. for 50% inhibition of alteration of morphology in Vero cells; conditions: Chlorocebus sabaeus
Vero [13] = experiment: Minimum inhibitory conc. for 50% inhibition of forest virus induced cytopathicity in Vero cells; conditions: Chlorocebus sabaeus; procedure, shortened: as §1
Vero [14] = experiment: Minimum inhibitory conc. for 50% inhibition of Reo-1 virus induced cytopathicity in Vero cells; conditions: Chlorocebus sabaeus; procedure, shortened: as §1
Vero [15] = experiment: Minimum inhibitory conc. for 50% inhibition of Parainfluenza-3 virus induced cytopathicity in Vero cells; conditions: Chlorocebus sabaeus; procedure, shortened: as §1
Vero [16] = experiment: Minimum inhibitory conc. for 50% inhibition of Sindbis virus induced cytopathicity in Vero cells; conditions: Chlorocebus sabaeus; procedure, shortened: as §1
HeLa [17] = experiment: Minimum inhibitory conc. for 50% inhibition of Polio-1 virus induced cytopathicity in HeLa cells; conditions: Homo sapiens
HeLa [18] = experiment: Minimum inhibitory conc. for 50% inhibition of morphology […] in HeLa cells; conditions: Homo sapiens
E6SM [19] = experiment: Minimum inhibitory conc. for 50% inhibition of HSV-1 (McIntyre) virus induced cytopathicity in E6SM cells; conditions: Homo sapiens
E6SM [20] = experiment: Minimum inhibitory conc. for 50% inhibition of HSV-1 (F) virus induced cytopathicity in E6SM cells; conditions: Homo sapiens; procedure, shortened: as §1
E6SM [21] = experiment: Minimum inhibitory conc. for 50% inhibition of HSV-2 (196) virus induced cytopathicity in E6SM cells; conditions: Homo sapiens; procedure, shortened: as §1
E6SM [22] = experiment: Minimum inhibitory conc. for 50% inhibition of HSV-2 (Lyons) virus induced cytopathicity in E6SM cells; conditions: Homo sapiens; procedure, shortened: as §1
HEL [23] = experiment: Minimum inhibitory conc. for 50% inhibition of VZV (OKA) virus plaque formation in HEL cells; conditions: Homo sapiens
HEL [24] = experiment: Minimum inhibitory conc. for 50% inhibition of TK-VZV (YS/R) virus plaque formation in HEL cells; conditions: Homo sapiens
HEL [25] = experiment: Minimum inhibitory conc. for 50% inhibition of TK VZV (07/1) virus plaque formation in HEL cells; conditions: Homo sapiens
HEL [26] = experiment: Minimum inhibitory conc. for 50% inhibition of VZV (YS) virus plaque formation in HEL cells; conditions: Homo sapiens

Compound	MIC (E6SM [1]) [µg/mL]	MIC (HEL [2]) [µg/mL]	MIC (E6SM [3]) [µg/mL]	MIC (E6SM [4]) [µg/mL]	MIC (E6SM [5]) [µg/mL]	MIC (E6SM [6]) [µg/mL]	MIC (E6SM [7]) [µg/mL]	MIC (HEL [8]) [µg/mL]	MIC (HEL [9]) [µg/mL]	other results
Nc1nc2c(ncn2COCCO)c(=O)[nH]1 [ACYCLOVIR]	> 200	> 200	400 (≈ 1780 µM)	0.04 (≈ 0.178 µM)	70 (≈ 311 µM)	0.07 (≈ 0.311 µM)	> 200			
Nc1ccn(C[C@@H](CO)OCP(=O)(O)O)c(=O)n1.O.O [CIDOFOVIR]								0.06	0.07	
Nc1nc2c(ncn2COC(CO)CO)c(=O)[nH]1 [GANCICLOVIR]								1.5 (≈ 5.88 µM)	0.13 (≈ 0.509 µM)	
NC(=O)c1ncn([C@@H]2O[C@H](CO)[C@@H](O)[C@H]2O)n1 [RIBAVIRIN]										MIC (HeLa [10]): 4 µg/mL (≈ 16.4 µM); MIC (HeLa [11]): 70 µg/mL (≈ 287 µM); MIC (Vero [12]): > 400 µg/mL; MIC (Vero [13]): 300 µg/mL (≈ 1230 µM); MIC (Vero [14]): 70 µg/mL (≈ 287 µM); MIC (Vero [15]): 70 µg/mL (≈ 287 µM); MIC (Vero [16]): 150 µg/mL (≈ 614 µM); MIC (HeLa [17]): 70 µg/mL (≈ 287 µM); MIC (HeLa [18]): > 200 µg/mL
O=c1[nH]c(=O)n([C@H]2C[C@H](O)[C@@H](CO)O2)cc1/C=C/Br [BRIVUDINE]	> 200	150 (≈ 450 µM)	> 400	0.004 (≈ 0.012 µM)	7 (≈ 21 µM)	> 200	0.07 (≈ 0.21 µM)			MIC (E6SM [19]): 0.007 µg/mL (≈ 0.021 µM); MIC (E6SM [20]): 0.01 µg/mL (≈ 0.03 µM); MIC (E6SM [21]): > 200 µg/mL; MIC (E6SM [22]): 100 µg/mL (≈ 300 µM); MIC (HEL [23]): 0.0008 µg/mL (≈ 0.0024 µM); MIC (HEL [24]): > 50 µg/mL; MIC (HEL [25]): 5 µg/mL (≈ 15 µM); MIC (HEL [26]): 0.002 µg/mL (≈ 0.006 µM)
